From PubChem BioAssay
Sampled rows, rich in hits. Any-hit rate of the full collection: about 1.5%.
Cneo AK release: Cryptococcus neoformans lysis via adenylate kinase release; C. neoformans lysis, adenylate kinase release luminescence, 4 h; normalised: neutral wells 0, clomiphene wells 100; lysis activity, % at 15 µM; 360,000 tested, 0.2% active; AID 651654;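 active = mean lysis activity across replicates of at least 80%, whatever share of replicates individually reach that level; inactive = mean lysis activity below 80%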
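Material: C. neoformans cells | Amount: Yeast cell density of 5 × 10^6 cells/mL | Medium: Fresh YPD growth medium | Dosing: Single dose | Times: Static 4 h at 37 °C with compound, 1 h detection | Detection: AK luminescence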
PGC1a acetyl inh: lowers PGC1a acetylation signal in U2OS cells. AlphaScreen anti-acetyl-lysine; with virally co-expressed GCN5 acetyltransferase. inhibition, % at 15.6 µM. 350,000 tested, 0.17% active;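 active = every replicate shows inhibition of at least 40%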;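 note: 0% = neutral control wells and 100% = positive control wells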
Wnt act: activates Wnt/beta-catenin signaling in a reporter cell assay; 300,000 tested, 1.2% active; activation, % at 9.35 µM; activator, plate reader; AID 743398; in the data active = activation above about 30%, passing the limit was not always enough;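 note: 0% = neutral control wells and 100% = positive control wells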
MITF TRPM1 HTS: increases MITF-driven TRPM1 promoter luciferase signal | SK-MEL-5 TRPM1-promoter luciferase, 24 h; % of positive control, neutral wells = 0 | activation, % at 12.5 µM | 300,000 tested, 0.75% active;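 active = mean activation of at least 80% with every replicate also reaching 80%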;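 note: 0% = neutral control wells and 100% = parthenolide positive control wells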
Starred values were filed as active, the others as inactive; nt = not tested or not shown.

SMILES | Cneo AK release | PGC1a acetyl inh | Wnt act | MITF TRPM1 HTS
O=C(N/N=C\c1ccoc1)c1ccco1 | 1.3 | -21.8 | 0.5 | -1.5
C=CCNc1ncnc2c1cnn2-c1ccc(OC)cc1 | -1.5 | -9.5 | 12.1 | 57.3
Nc1cc(-c2ccc(Cl)cc2)nn1-c1ccccc1 | nt | -6.0 | 48.6* | 119.1*
NC(=O)c1ccccc1OCc1nc2ccccc2s1 | -0.6 | 2.1 | 41.6* | 55.3
CC(C)NC(=O)Nc1ccc2c(c1)CC(=O)N([C@@H](C)CO)C[C@H](C)[C@H](CN(C)Cc1ccc3c(c1)OCO3)O2 | 106.9* | -4.7 | nt | nt
O=C1/C(=C\c2cc(Cl)c(O)c(Cl)c2)SC(=S)N1Cc1ccccc1 | 1.6 | 4.7 | -3.0 | -5.8
O=C(NCc1ccco1)c1cc(-c2ccc(Cl)cc2)on1 | -0.5 | -28.7 | 5.1 | 63.3
COc1cc(Cl)ccc1OCc1cc(C(=O)N2C[C@]3(C)C[C@H]2CC(C)(C)C3)no1 | 1.2 | -5.2 | 25.9 | 124.8*
CSc1nc2ccc(NC(=O)c3cccs3)cc2s1 | -0.7 | 5.9 | 20.0 | 89.6*
CCS(=O)(=O)NCC[C@@H]1CC[C@@H](NS(=O)(=O)c2cccc(F)c2)[C@H](CO)O1 | -0.8 | 10.4 | nt | nt
O=[N+]([O-])c1ccc(-c2cn(-c3ccccc3)c(=S)[nH]2)cc1 | 1.5 | 12.9 | 48.7* | 13.9
C[C@@H]1CN([C@@H](C)CO)C(=O)c2cc(C#Cc3ccccc3)cnc2O[C@@H]1CN(C)C(=O)C1CC1 | 0.8 | 3.8 | nt | nt
O=C(C[C@@H]1CC[C@@H]2[C@H](COC[C@@H](O)CN2S(=O)(=O)c2cccc(Cl)c2)O1)Nc1ccccc1 | 1.7 | -0.4 | nt | nt
O=C1C=C(Nc2ccccc2)c2ccccc2C1=O | nt | -0.7 | 4.5 | -102.1
C=CCn1c2ccccc2c(=O)c2cc(C#CC3(O)CCCCC3)ccc21 | -6.1 | nt | 8.1 | 68.8
C[C@@H]1CN([C@H](C)CO)C(=O)c2cccc(NC(=O)C3CCOCC3)c2O[C@@H]1CN(C)S(C)(=O)=O | -2.0 | 2.1 | nt | nt
COCC(=O)N(C)C[C@H]1Oc2cc(C#CCC3CCCC3)ccc2S(=O)(=O)N([C@H](C)CO)C[C@H]1C | 2.8 | -2.6 | nt | nt
C[C@H]1CN([C@@H](C)CO)S(=O)(=O)c2ccc(-c3ccc(F)cc3)cc2O[C@@H]1CN(C)C(=O)Nc1ccc(F)cc1 | nt | -0.4 | nt | nt
C[C@@H]1CN([C@H](C)CO)C(=O)c2cc(NS(=O)(=O)c3ccc(Cl)cc3)ccc2O[C@@H]1CN(C)Cc1ccc(Cl)c(Cl)c1 | -1.2 | -5.5 | nt | nt
COc1cccc(S(=O)(=O)Nc2ccc3c(c2)OC[C@@H](C)NC[C@H](C)[C@@H](OC)CN(C)C3=O)c1 | 98.0* | -4.5 | nt | nt
COc1ccc2oc(-c3ccco3)cc(=O)c2c1 | -6.0 | 1.5 | 38.2* | 77.8
CC1CCCC(NC(=O)c2ccc3c(c2)OCCO3)C1C (configuration not stated) | -2.0 | 3.2 | 34.8* | 70.6
COc1ccc(Nc2ncnc3ccccc23)cc1 | -0.5 | 15.4 | 18.2 | 96.8*
C[C@H](CO)N1C[C@H](C)[C@@H](CN(C)Cc2ccc3c(c2)OCO3)Oc2ccc(NC(=O)CCC(F)(F)F)cc2CC1=O | 7.6 | -2.5 | nt | nt
Cc1cc(N/N=C/c2ccccc2)nc(N)n1 | -3.5 | -2.7 | 8.6 | 54.0
SMILES | Cneo AK release | PGC1a acetyl inh | Wnt act | MITF TRPM1 HTS
Cn1c(C(=O)NCC2CCCO2)cc2c(=O)n(C)c3ccccc3c21 (configuration not stated) | -2.7 | 2.9 | 16.6 | -7.1
COc1ccc(OC)c(S(=O)(=O)N2CCN(CC(O)CN3CCOCC3)CC2)c1 (configuration not stated) | 2.0 | -4.1 | -0.9 | 1.5
Fc1ccccc1NC(=S)NN(Cc1ccccc1)c1ccccc1 | nt | -3.2 | 0.5 | 7.9
CO[C@@H]1CN(C)C(=O)c2cc(NS(=O)(=O)C3CCCCC3)ccc2OC[C@H](C)NC[C@@H]1C | 85.6* | 5.5 | nt | nt
Cc1noc(C)c1S(=O)(=O)N(C)C[C@@H]1OCCCC[C@@H](C)Oc2ccc(NC(=O)CCCCCC(=O)Nc3ccccc3N)cc2C(=O)N([C@H](C)CO)C[C@@H]1C | 108.1* | 14.1 | nt | nt
COc1ccc2[nH]c(-c3ccccc3)cc2c1 | -2.8 | -13.5 | 46.4* | 106.5*
Cc1ccc(-c2nc(C#N)c(NCCc3ccccn3)o2)cc1 | -1.5 | 7.1 | nt | 66.8
CCOc1ccc(NC(=O)c2csc3c2CCCC3)cc1 | -4.5 | 11.5 | 45.9* | nt
C[C@H](CO)N1C[C@H](C)[C@H](CN(C)S(=O)(=O)c2ccccc2)Oc2ccc(NC(=O)Nc3ccc(C(F)(F)F)cc3)cc2C1=O | nt | 12.5 | nt | nt
COc1ccc(C(=O)/C=C/c2ccccc2C(F)(F)F)cc1 | nt | nt | 34.1* | -14.7
Cc1noc(C)c1NC(=O)N(C)C[C@H]1Oc2ccc(NS(=O)(=O)c3ccc(Cl)cc3)cc2CC(=O)N([C@@H](C)CO)C[C@H]1C | -12.8 | 5.3 | nt | nt
COCCCNC(=O)CSc1ccsc1[N+](=O)[O-] | nt | nt | -1.0 | 5.2
